Active and inactive are the calls of the source. The calls are words filed in the database; no cut-off is given here.
Key:
Integrin alpha-4/beta-1 = Integrin alpha-4/beta-1 (Homo sapiens, UniProt P05556+P13612); experiment: Inhibition of integrin alpha4beta1-mediated Jurkat cell adhesion to VCAM-1 by FACS analysis; format: cell-based
In short: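 α4β1-positive Jurkat cells were incubated with recombinant soluble VCAM-1, and binding of this ligand was measured by flow cytometry (FACS).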

Ovis aries [1] = experiment: Antiasthamatic activity in sheep asthma model assessed as prevention of carbachol-induced hyperresponsiveness at 1 mg/kg, po; format: functional, organism-based; parameters: dose 1 mg/kg
[2] = Volume of distribution in Beagle dog at 3 mg/kg, iv and 10 mg/kg, po; format: ADME, organism-based, Canis lupus familiaris; settings: in vivo
In short: (§1)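 Male dogs in each arm; the intravenous arm used 3 mg/kg and the oral arm 10 mg/kg.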

[3] = Bioavailability in Sprague-Dawley rat at 10 mg/kg, iv and po; format: ADME, organism-based; settings: in vivo
In short: (§2)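 Male rats in each arm; the compound was given at 10 mg/kg both intravenously and orally, with parameters taken from these two arms.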

[4] = Half life in Beagle dog at 3 mg/kg, iv and 10 mg/kg, po; format: ADME, organism-based, Canis lupus familiaris; settings: in vivo; in short: as §1
[5] = Bioavailability in Beagle dog at 3 mg/kg, iv and 10 mg/kg, po; format: ADME, organism-based, Canis lupus familiaris; settings: in vivo; in short: as §1
Rattus norvegicus = experiment: Volume of distribution in Sprague-Dawley rat at 10 mg/kg, iv and po; format: ADME, organism-based; parameters: dose 10 mg/kg, route oral; settings: in vivo; in short: as §2
[6] = Bioavailability in cynomolgus monkey at 3 mg/kg, iv and 10 mg/kg, po; format: ADME, organism-based, Macaca fascicularis; settings: in vivo
In short: (§3)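 Male monkeys in each arm; the compound was given at 3 mg/kg intravenously and at 10 mg/kg orally.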

[7] = Half life in cynomolgus monkey at 3 mg/kg, iv and 10 mg/kg, po; format: ADME, organism-based, Macaca fascicularis; settings: in vivo; in short: as §3
[8] = Clearance in cynomolgus monkey at 3 mg/kg, iv and 10 mg/kg, po; format: ADME, organism-based, Macaca fascicularis; settings: in vivo; in short: as §3
Ovis aries [9] = experiment: Antiasthamatic activity in sheep asthma model assessed as prevention of carbachol-induced hyperresponsiveness at 0.3 mg/kg, po; format: functional, organism-based; parameters: dose 0.3 mg/kg
[10] = Half life in Sprague-Dawley rat at 10 mg/kg, iv and po; format: ADME, organism-based; parameters: dose 10 mg/kg, route oral; settings: in vivo; in short: as §2
[11] = Volume of distribution in cynomolgus monkey at 3 mg/kg, iv and 10 mg/kg, po; format: ADME, organism-based, Macaca fascicularis; settings: in vivo; in short: as §3
[12] = Clearance in Beagle dog at 3 mg/kg, iv and 10 mg/kg, po; format: ADME, organism-based, Canis lupus familiaris; settings: in vivo; in short: as §1
[13] = Oral bioavailability in Sprague-Dawley rat at 10 mg/kg; format: ADME, organism-based; settings: in vivo
Ovis aries [14] = experiment: Antiasthamatic activity in po dosed sheep asthma model assessed as prevention of carbachol-induced early phase hyperresponsiveness; format: functional; settings: read-out: MED
Ovis aries [15] = experiment: Antiasthamatic activity in po dosed sheep asthma model assessed as prevention of carbachol-induced late phase hyperresponsiveness; format: functional; settings: read-out: MED
[16] = Drug excretion in Sprague-Dawley rat bile at 10 mg/kg, po; format: ADME, organism-based; parameters: dose 10 mg/kg, route oral; settings: read-out: Activity

Integrin alpha-4/beta-1, sequence (P05556 whole entry): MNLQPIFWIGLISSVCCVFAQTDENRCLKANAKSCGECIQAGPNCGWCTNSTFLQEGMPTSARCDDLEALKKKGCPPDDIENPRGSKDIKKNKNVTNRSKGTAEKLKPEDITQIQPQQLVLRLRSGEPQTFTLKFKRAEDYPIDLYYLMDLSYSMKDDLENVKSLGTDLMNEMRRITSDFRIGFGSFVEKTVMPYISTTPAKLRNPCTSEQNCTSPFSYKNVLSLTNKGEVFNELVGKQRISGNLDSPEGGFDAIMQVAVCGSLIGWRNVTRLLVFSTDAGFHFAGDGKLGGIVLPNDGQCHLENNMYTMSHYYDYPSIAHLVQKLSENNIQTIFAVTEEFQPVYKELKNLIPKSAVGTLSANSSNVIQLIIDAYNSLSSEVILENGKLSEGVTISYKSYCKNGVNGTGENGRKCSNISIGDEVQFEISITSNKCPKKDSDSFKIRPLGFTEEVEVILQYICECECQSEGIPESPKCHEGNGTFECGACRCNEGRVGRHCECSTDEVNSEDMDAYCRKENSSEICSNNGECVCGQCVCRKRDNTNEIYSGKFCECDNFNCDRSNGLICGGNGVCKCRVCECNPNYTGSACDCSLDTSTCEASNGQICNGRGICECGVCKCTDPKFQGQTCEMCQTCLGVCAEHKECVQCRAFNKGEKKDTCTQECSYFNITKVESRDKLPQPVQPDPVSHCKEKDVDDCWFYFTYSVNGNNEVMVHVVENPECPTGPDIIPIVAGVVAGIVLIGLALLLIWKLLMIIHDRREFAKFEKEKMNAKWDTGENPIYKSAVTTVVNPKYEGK
Integrin alpha-4/beta-1, sequence (P13612 whole entry): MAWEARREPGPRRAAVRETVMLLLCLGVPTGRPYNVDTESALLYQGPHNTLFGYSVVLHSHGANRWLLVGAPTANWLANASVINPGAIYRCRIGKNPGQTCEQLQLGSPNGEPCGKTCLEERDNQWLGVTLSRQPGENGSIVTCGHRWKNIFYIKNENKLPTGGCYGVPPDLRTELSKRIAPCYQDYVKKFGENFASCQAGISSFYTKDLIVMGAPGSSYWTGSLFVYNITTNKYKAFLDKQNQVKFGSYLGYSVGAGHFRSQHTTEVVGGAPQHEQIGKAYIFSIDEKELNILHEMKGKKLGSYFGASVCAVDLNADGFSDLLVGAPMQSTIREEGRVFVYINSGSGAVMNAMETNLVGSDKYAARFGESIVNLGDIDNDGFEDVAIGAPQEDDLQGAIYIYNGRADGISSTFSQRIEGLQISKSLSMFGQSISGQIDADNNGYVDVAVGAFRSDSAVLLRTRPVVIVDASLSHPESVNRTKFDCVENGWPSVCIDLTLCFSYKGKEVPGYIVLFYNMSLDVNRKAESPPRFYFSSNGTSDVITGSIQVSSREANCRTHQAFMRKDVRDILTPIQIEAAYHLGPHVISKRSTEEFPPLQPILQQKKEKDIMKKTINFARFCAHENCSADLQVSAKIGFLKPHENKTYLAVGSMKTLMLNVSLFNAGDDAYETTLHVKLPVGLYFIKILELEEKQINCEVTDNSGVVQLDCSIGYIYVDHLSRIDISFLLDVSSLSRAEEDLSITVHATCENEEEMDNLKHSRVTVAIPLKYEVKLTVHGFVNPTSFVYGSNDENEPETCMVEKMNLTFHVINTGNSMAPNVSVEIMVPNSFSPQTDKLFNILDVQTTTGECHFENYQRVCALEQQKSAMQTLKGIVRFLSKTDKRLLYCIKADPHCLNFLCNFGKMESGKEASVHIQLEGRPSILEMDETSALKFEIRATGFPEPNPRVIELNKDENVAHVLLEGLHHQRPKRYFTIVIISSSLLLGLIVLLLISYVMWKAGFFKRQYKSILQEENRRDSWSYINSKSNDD

SMILES | IC50 (Integrin alpha-4/beta-1) | further results
Cc1ccccc1-c1cnc(N(C)CC(C)C)nc1N[C@@H](Cc1ccc(OC(=O)N(C)C)cc1)C(=O)O | 7 nM | 
CN(C)C(=O)Oc1ccc(C[C@H](Nc2ncncc2-c2cccnc2)C(=O)O)cc1 | 130 nM | 
Cc1ccccc1-c1cnc(N(C)C)nc1N[C@@H](Cc1ccc(OC(=O)N(C)C)cc1)C(=O)O | 29 nM | 
Cc1ccccc1-c1cnc(N(C)C2CC2)nc1N[C@@H](Cc1ccc(OC(=O)N(C)C)cc1)C(=O)O | 20 nM | 
CCCN(CC)c1ncc(-c2ccccc2C)c(N[C@@H](Cc2ccc(OC(=O)N(C)C)cc2)C(=O)O)n1 | 4.9 nM | 
CN(C)C(=O)Oc1ccc(C[C@H](Nc2ncnc3ccccc23)C(=O)O)cc1 | 190 nM | 
CN(C)C(=O)Oc1ccc(C[C@H](Nc2ncncc2-c2ccc[nH]2)C(=O)O)cc1 | 75 nM | 
CN(C)C(=O)Oc1ccc(C[C@H](Nc2ncncc2-c2c(F)cccc2F)C(=O)O)cc1 | 27 nM | 
CN(C)C(=O)Oc1ccc(C[C@H](Nc2ncncc2-c2cccc(Cl)c2Cl)C(=O)O)cc1 | 77 nM | 
CN(C)C(=O)Oc1ccc(C[C@H](Nc2ncncc2-c2ccncc2)C(=O)O)cc1 | 85 nM | 
COc1ccccc1-c1cncnc1N[C@@H](Cc1ccc(OC(=O)N(C)C)cc1)C(=O)O | 16 nM | 
CN(C)C(=O)Oc1ccc(C[C@H](Nc2ncncc2-c2cccc([N+](=O)[O-])c2)C(=O)O)cc1 | 180 nM | 
CN(C)C(=O)Oc1ccc(C[C@H](NC(=O)c2ccccc2)C(=O)O)cc1 | 130 nM | 
Cc1ccccc1-c1cnc(N(C)C2CCC2)nc1N[C@@H](Cc1ccc(OC(=O)N(C)C)cc1)C(=O)O | 10 nM | 
CN(C)C(=O)Oc1ccc(C[C@H](Nc2ncncc2-c2ccccc2F)C(=O)O)cc1 | 18 nM | 
Cc1ccccc1-c1cncnc1N[C@@H](Cc1ccc(OC(=O)N(C)C)cc1)C(=O)O | 25 nM | 
Cc1ccsc1-c1cncnc1N[C@@H](Cc1ccc(OC(=O)N(C)C)cc1)C(=O)O | 5 nM | 
CCN(CC)c1ncc(-c2c(C)noc2C)c(N[C@@H](Cc2ccc(OC(=O)N(C)C)cc2)C(=O)O)n1 |  | Activity (Ovis aries [1]): Active; Vd [2]: 0.524 L/kg; bioavailability [3]: 19%; half-life [4]: 0.9 h; bioavailability [5]: 59%; Vd (Rattus norvegicus): 0.346 L/kg; bioavailability [6]: 16%; half-life [7]: 1.1 h; clearance [8]: 13.5 mL/min/kg; Activity (Ovis aries [9]): inactive; half-life [10]: 1.4 h; Vd [11]: 1.29 L/kg; clearance [12]: 6.73 mL/min/kg
Cc1cc(C)c(-c2cncnc2N[C@@H](Cc2ccc(OC(=O)N(C)C)cc2)C(=O)O)c(C)c1 | 100 nM | 
Cc1ccccc1-c1cnc(N(C)c2ccc(Cl)cc2)nc1N[C@@H](Cc1ccc(OC(=O)N(C)C)cc1)C(=O)O | 107 nM | 
CN(C)C(=O)Oc1ccc(C[C@H](Nc2nc(N(C)C3CCCCC3)nc3ccccc23)C(=O)O)cc1 | 8 nM | 
Cc1noc(C)c1-c1cncnc1N[C@@H](Cc1ccc(OC(=O)N(C)C)cc1)C(=O)O | < 1 nM | 
CCN(CC)c1ncc(-c2ccccc2C)c(N[C@@H](Cc2ccc(OC(=O)N(C)C)cc2)C(=O)O)n1 | 5.7 nM | 
Cc1ccccc1-c1cnc(N(C)C2CCN(C)CC2)nc1N[C@@H](Cc1ccc(OC(=O)N(C)C)cc1)C(=O)O | 68 nM | 
CN(C)C(=O)Oc1ccc(C[C@H](Nc2ncncc2-c2ccccc2C(F)(F)F)C(=O)O)cc1 | 90 nM | 
CN(C)C(=O)Oc1ccc(C[C@H](Nc2ncncc2-c2cccs2)C(=O)O)cc1 | 16 nM | 
CCN(C)c1ncc(-c2ccccc2C)c(N[C@@H](Cc2ccc(OC(=O)N(C)C)cc2)C(=O)O)n1 | 5.3 nM | 
Cc1ccccc1-c1cnc(N(C)C2CCCCC2)nc1N[C@@H](Cc1ccc(OC(=O)N(C)C)cc1)C(=O)O | 20 nM | bioavailability [13]: 26%; minimal effective dose (Ovis aries [14]): 10 mg/kg; minimal effective dose (Ovis aries [15]): 10 mg/kg; dose excreted [16]: < 3%
CN(C)C(=O)Oc1ccc(C[C@H](Nc2ncncc2-c2ccccc2)C(=O)O)cc1 | 300 nM | 
Cc1ccccc1-c1cnc(N2CCCCC2)nc1N[C@@H](Cc1ccc(OC(=O)N(C)C)cc1)C(=O)O | 32 nM | 

Source: ChEMBL document CHEMBL1681711, “Discovery of a potent, orally bioavailable pyrimidine VLA-4 antagonist effective in a sheep asthma model” (Bioorg Med Chem Lett, 2011)
